From article PMC5970965 (Prostaglandins & other lipid mediators, 2018)

Tests used:
[1] = rat liver microsomal metabolic stability; assay type: in vitro ADME; conditions: for half-life / microsomal CLint: both, rat, rat liver microsomes; for microsomal CLint: app (rat liver microsomes)
Human sEH = target: T1, Human sEH (Homo sapiens, UniProt P34913); experiment: human sEH inhibition assay, fluorescent substrate CMNPC; assay type: biochemical
T1 sequence (P34913 1-555): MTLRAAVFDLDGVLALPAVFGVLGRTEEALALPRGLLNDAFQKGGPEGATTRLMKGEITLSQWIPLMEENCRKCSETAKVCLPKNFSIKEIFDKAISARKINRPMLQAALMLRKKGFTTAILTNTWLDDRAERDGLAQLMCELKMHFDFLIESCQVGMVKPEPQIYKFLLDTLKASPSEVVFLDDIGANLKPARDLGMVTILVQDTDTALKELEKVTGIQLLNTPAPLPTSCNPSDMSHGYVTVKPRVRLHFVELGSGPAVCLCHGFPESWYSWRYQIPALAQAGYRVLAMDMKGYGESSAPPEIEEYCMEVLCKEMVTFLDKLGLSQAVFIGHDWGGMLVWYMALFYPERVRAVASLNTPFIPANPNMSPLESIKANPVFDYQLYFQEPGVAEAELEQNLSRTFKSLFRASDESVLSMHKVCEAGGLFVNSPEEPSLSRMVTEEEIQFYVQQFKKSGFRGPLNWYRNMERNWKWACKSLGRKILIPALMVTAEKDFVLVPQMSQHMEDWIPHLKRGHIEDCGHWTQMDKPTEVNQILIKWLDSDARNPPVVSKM

[2] = cited from earlier work
[3] = target: T2, fatty acid amide hydrolase (FAAH) (Homo sapiens, UniProt O00519); experiment: FAAH inhibition assay, substrate OMP; assay type: biochemical
T2 sequence (O00519 1-579): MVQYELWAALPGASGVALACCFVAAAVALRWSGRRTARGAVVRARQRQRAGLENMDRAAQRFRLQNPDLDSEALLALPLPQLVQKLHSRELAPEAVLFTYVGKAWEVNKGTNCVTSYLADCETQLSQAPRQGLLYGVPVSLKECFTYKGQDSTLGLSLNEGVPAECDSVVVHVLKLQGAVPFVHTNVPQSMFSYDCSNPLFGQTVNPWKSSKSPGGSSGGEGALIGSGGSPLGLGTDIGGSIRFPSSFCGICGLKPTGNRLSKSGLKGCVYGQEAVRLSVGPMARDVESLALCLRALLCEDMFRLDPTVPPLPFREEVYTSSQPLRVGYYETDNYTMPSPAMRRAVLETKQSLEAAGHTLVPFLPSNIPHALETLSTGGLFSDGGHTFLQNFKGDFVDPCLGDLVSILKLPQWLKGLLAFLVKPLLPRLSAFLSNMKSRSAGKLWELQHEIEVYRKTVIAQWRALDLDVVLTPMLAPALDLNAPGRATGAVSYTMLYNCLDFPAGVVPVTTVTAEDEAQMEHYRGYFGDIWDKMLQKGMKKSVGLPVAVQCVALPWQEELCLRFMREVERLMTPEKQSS
Procedure, shortened: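 FAAH activity was followed fluorimetrically (excitation 303 nm, emission 394 nm) at 37 °C using N-(6-methoxypyridin-3-yl)octanamide (OMP) at a final concentration of 50 μM. The reaction buffer was 0.1 M sodium phosphate, pH 8, containing 0.1 mg/mL BSA. Each experiment was run in triplicate, and values are given as average ± SD.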

[4] = human liver microsomal metabolic stability; assay type: in vitro ADME; conditions: both, human liver microsomes
rat sEH enzyme = target: T3, rat sEH enzyme (Rattus norvegicus, UniProt P80299); experiment: rat sEH inhibition assay; assay type: biochemical
T3 sequence (P80299 1-554): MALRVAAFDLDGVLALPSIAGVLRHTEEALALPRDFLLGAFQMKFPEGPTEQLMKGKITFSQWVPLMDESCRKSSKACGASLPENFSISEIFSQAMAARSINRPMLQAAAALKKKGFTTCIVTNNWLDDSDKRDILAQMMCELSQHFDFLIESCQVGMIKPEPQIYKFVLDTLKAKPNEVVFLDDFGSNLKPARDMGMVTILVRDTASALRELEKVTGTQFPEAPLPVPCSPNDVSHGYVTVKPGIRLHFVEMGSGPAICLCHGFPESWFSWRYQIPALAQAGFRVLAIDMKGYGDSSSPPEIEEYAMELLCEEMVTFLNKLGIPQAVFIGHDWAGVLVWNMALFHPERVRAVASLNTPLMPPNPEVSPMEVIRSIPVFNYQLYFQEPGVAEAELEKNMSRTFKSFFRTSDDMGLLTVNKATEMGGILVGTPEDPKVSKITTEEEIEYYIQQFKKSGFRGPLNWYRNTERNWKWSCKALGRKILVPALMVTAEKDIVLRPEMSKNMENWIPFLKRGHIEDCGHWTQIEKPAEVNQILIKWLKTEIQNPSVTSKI

[5] = apparent intrinsic clearance, CLint = k/P

| CLint, app (rat liver microsomes) [1, 5] | Structure (SMILES) | half-life [1] | microsomal CLint [1, 5] | IC50 (Human sEH) | CLint, app (human liver microsomes), previously published value in parenthesis [2] | IC50 [3] | half-life [4] | microsomal CLint [4] | IC50 (rat sEH enzyme) |
| --- | --- | --- | --- | --- | --- | --- | --- | --- | --- |
| – | Cc1ccc(S(=O)(=O)N2CCC(C(=O)Nc3ccc4cc(C(=O)O)ccc4c3)CC2)c(C)c1 [Compound 3, 6-(1-((2,4-dimethylphenyl)sulfonyl)piperidine-4-carboxamido)-2-naphthoic acid] | 0.433 h | 53.3 µL/min/mg | 85 nM | 6.3 µL/min/mg | 23000 nM | 3.1 h | 7.5 µL/min/mg | 141 ± 20 nM |
| <23.1 µL/min/mg | [2H]c1c([2H])c(S(=O)(=O)N2CCC(C(=O)Nc3ccc4cc(C(=O)O)ccc4c3)CC2)c(C([2H])([2H])[2H])c([2H])c1C([2H])([2H])[2H] [Compound 3i, 6-(1-((2,4-bis(methyl-d3)phenyl-3,5,6-d3)sulfonyl)piperidine-4-carboxamido)-2-naphthoic acid] | > 1 h | ~20 µL/min/mg | 106 nM | – | 8800 nM | > 4 h | < 5.8 µL/min/mg | – |
